In test [1] the test system is Candida albicans. Kind of test: Minimum inhibitory concentration against the growth of Candida albicans 124 NIK strain. Type of test: functional. In a few lines: (§1)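 Cells grown in yeast nitrogen base with ammonium sulfate (0.5%) as nitrogen source, 24-48 h at 37 °C. MIC is the lowest drug concentration producing 5% morphologically aberrant cells, scored by microscopy.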

Test [2] relates to Candida albicans. Kind of test: Minimum inhibitory concentration against the growth of Candida albicans 124 strain. Type of test: functional. Put shortly: as §1
Test [3] has as its system Candida albicans. Kind of test: Minimum inhibitory concentration against the growth of Candida albicans H-317 strain. In kind it is functional. Put shortly:
as §1

Test [4] has as its system Candida albicans. The test can be described thus: Percent inhibition of transport of (Leu)2 into Candida albicans H-317. Type of test: functional. Further details: concentration or dose not given beside the values. Put shortly:
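H-317 cells grown in yeast nitrogen base with isoleucine (0.5%) as nitrogen source, harvested at 8×10^6 cells/mL, and washed. Cells in 2% glucose were warmed 10 min at 37 °C, then mixed with pH 5.5 citrate (10 mM)-KH2PO4 (10 mM) buffer containing labeled dileucine (5.6×10^-5 M, 44 μCi/μmol). Analogue was present at 10-fold molar excess. Samples were filtered at 0-4 min and counted; uptake rate was expressed as nmol/mg dry weight/min.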

Test [5] concerns Candida albicans. The test can be described thus: Percent inhibition of transport of (Met)3 into Candida albicans H-317. Type of test: functional. Further details: concentration or dose not given beside the values. In a few lines: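 H-317 cells grown in yeast nitrogen base with isoleucine (0.5%) as nitrogen source, washed, and prewarmed 10 min at 37 °C in 2% glucose. Cells were mixed with pH 3.5 citrate (10 mM)-KH2PO4 (10 mM) buffer containing labeled trimethionine (2.9×10^-5 M, 1 μCi/μmol). Analogue was added at 10-fold molar excess. Filtered samples were taken at 0, 1, 2, 3 and 4 min and counted by scintillation; rate was expressed as nmol/mg dry cells/min.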

The target of test [6] is Chitin synthase 1 (Candida albicans) (UniProt P23316). Kind of test: (§2) Concentration at which chitin synthetase is inhibited by 50%. Put shortly: (§3)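 Mixed membrane (particulate) fraction from C. albicans H-317 was the enzyme source. Chitin synthetase activity was measured with and without polyoxin compounds as incorporation of N-acetylglucosamine into chitin. ID50 is the concentration giving 50% inhibition.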
Chitin synthase 1 (Candida albicans), sequence (P23316 whole entry, looked up): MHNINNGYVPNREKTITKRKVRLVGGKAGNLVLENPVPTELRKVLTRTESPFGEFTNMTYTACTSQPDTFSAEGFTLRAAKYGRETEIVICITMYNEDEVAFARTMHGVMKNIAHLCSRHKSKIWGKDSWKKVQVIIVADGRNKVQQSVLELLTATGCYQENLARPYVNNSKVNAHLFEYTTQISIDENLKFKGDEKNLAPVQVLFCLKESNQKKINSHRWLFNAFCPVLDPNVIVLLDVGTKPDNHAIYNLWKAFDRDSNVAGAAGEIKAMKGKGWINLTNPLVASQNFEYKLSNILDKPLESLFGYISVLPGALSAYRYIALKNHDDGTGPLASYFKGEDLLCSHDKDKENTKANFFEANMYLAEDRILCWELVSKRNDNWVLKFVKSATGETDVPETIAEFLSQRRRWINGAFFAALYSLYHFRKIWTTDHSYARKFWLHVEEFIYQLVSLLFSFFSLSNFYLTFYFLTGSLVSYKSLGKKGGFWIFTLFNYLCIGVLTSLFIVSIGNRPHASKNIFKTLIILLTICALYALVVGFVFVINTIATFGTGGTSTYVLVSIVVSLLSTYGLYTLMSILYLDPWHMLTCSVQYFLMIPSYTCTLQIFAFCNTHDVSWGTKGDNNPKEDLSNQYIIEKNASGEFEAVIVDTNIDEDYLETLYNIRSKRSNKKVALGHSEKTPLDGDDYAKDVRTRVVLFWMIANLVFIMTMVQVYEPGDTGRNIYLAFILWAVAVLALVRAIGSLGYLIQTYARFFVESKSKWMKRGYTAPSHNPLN

Test [7] has the same target. The description is as §2. Type of test: functional. Put shortly:
as §3

For test [8], the system named is Candida albicans. The test can be described thus: Compound was tested for hydrolysis by Candida albicans H-317 extract; (+) Indicates compound was hydrolyzed by C. albicans H-317 extract. Type of test: functional. Put shortly:
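Cell extract of C. albicans H-317 (100 μL at 200 μg protein/mL) incubated at 37 °C with polyoxin compound (100 μL of 1 μg/mL) plus 300 μL water. Hydrolysis monitored by reversed-phase HPLC, absorbance at 254 nm.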

Where [9] appears, read: Candida albicans, read-out: MIC.

Converted amounts (≈) assume the structure as drawn.

These results are taken from ChEMBL document CHEMBL1124064, “Synthesis and anticandidal properties of polyoxin L analogues containing alpha-amino fatty acids” (1988).

`CCCCCCCCCCC(N)C(=O)NC(C(=O)O)[C@H]1O[C@@H](n2ccc(=O)[nH]c2=O)[C@H](O)[C@@H]1O` (stereo partly drawn): the MIC in the test on Candida albicans [1] (setting [9]) came to 80 µg/mL (≈ 165 µM); in the test with Candida albicans [2] (setting [9]), 40 µg/mL (≈ 82.6 µM); in the test on Candida albicans [3] (setting [9]), 80 µg/mL (≈ 165 µM). In addition, the results for the Inhibition in the test with Candida albicans [4] and in the test with Candida albicans [5] were 87% and 0%, respectively. The compound also gave an ID50 in test [6] of 0.3 µg/mL (≈ 0.619 µM).

With `CCCCCCC(N)C(=O)NC(C(=O)O)[C@H]1O[C@@H](n2ccc(=O)[nH]c2=O)[C@H](O)[C@@H]1O` (stereo in doubt; 3a) [listing 1 of 2 here], the figures for the MIC in the test on Candida albicans [1] (setting [9]), with Candida albicans [2] and in the test on Candida albicans [3] (setting [9]) were 640 µg/mL (≈ 1490 µM), 80 µg/mL (≈ 187 µM) and 160 µg/mL (≈ 373 µM), respectively. Besides, the results for the Inhibition in the test with Candida albicans [4] and in the test on Candida albicans [5] were 71% and 6%, respectively.

Regarding `NC(C(=O)O)[C@H]1O[C@@H](n2ccc(=O)[nH]c2=O)[C@H](O)[C@@H]1O` (stereo partly drawn), the MIC in the test with Candida albicans [1] (setting [9]), in the test with Candida albicans [2] (setting [9]) and in the test on Candida albicans [3] (setting [9]) was over 640 µg/mL throughout. The compound further came in with an Inhibition with Candida albicans [5] of 3%. Further, the ID50 in test [7] is over 100 µg/mL.

For the compound `NC(=O)OCC(O)C(O)C(N)C(=O)NC(C(=O)O)[C@H]1O[C@@H](n2cc(C(=O)O)c(=O)[nH]c2=O)[C@H](O)[C@@H]1O` (stereo partly drawn), the MIC with Candida albicans [1] (setting [9]) is 320 µg/mL (≈ 614 µM); in the test on Candida albicans [2] (setting [9]), 320 µg/mL (≈ 614 µM); with Candida albicans [3] (setting [9]) it was 640 µg/mL (≈ 1230 µM). Further, the Inhibition in the test with Candida albicans [4] amounted to 5%; in the test with Candida albicans [5], 10%. Further, the ID50 in test [6] was found to be 2 µg/mL (≈ 3.84 µM).

In test [6], `CCCCCCCCCCCCCCC(N)C(=O)NC(C(=O)O)[C@H]1O[C@@H](n2ccc(=O)[nH]c2=O)[C@H](O)[C@@H]1O` (stereo in doubt; 5a) [listing 1 of 2 here] came in with an ID50 of over 100 µg/mL.

In the test with Candida albicans [4], `CCCCCCCCCCCCCCC(N)C(=O)NC(C(=O)O)[C@H]1O[C@@H](n2ccc(=O)[nH]c2=O)[C@H](O)[C@@H]1O` (stereo in doubt; 5a) [listing 2 of 2 here] came in with an Inhibition of 56%.

As for `CCCCCCC(N)C(=O)NC(C(=O)O)[C@H]1O[C@@H](n2ccc(=O)[nH]c2=O)[C@H](O)[C@@H]1O` (stereo in doubt; 3b) [listing 1 of 2 here], the MIC with Candida albicans [1], with Candida albicans [2] and against Candida albicans [3] was over 320 µg/mL in each case. Also, the Inhibition was 14% in the test on Candida albicans [4] and 10% in the test with Candida albicans [5].

`CCCCCCC(N)C(=O)NC(C(=O)O)[C@H]1O[C@@H](n2ccc(=O)[nH]c2=O)[C@H](O)[C@@H]1O` (stereo in doubt; 3b) [listing 2 of 2 here] had an ID50 in test [6] of over 50 µg/mL.

As for `CCCCCCCCCCCCCCC(N)C(=O)NC(C(=O)O)[C@H]1O[C@@H](n2ccc(=O)[nH]c2=O)[C@H](O)[C@@H]1O` (stereo in doubt; 5b) [listing 1 of 2 here], the ID50 in test [6] was found to be 10 µg/mL (≈ 18.5 µM).

For `CCCCCCCCCCCCCCC(N)C(=O)NC(C(=O)O)[C@H]1O[C@@H](n2ccc(=O)[nH]c2=O)[C@H](O)[C@@H]1O` (stereo in doubt; 5b) [listing 2 of 2 here], the MIC in the test with Candida albicans [1] (setting [9]), in the test on Candida albicans [2] (setting [9]) and in the test with Candida albicans [3] (setting [9]) was over 320 µg/mL throughout. In addition, the Inhibition amounted to 83% with Candida albicans [4] and 10% with Candida albicans [5].

Turning to `CCCCCCC(N)C(=O)NC(C(=O)O)[C@H]1O[C@@H](n2ccc(=O)[nH]c2=O)[C@H](O)[C@@H]1O` (stereo in doubt; 3a) [listing 2 of 2 here], in the test on Candida albicans [8], the Hydrolysis entry is reported as “(+)”. The same compound registered an ID50 in test [6] of 2 µg/mL (≈ 4.67 µM).
